Experimental data from ChEMBL document CHEMBL1143966, “Design and synthesis of eugenol derivatives, as potent 15-lipoxygenase inhibitors” (Bioorg Med Chem, 2008).

Experiments:
[1] = Inhibition of soybean 15-lipoxygenase; design: species or system Glycine max
Outline: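 Soybean 15-lipoxygenase with linoleic acid substrate (final 134 µM) in 0.1 M borate buffer pH 9 at 20 ± 1 °C. Absorbance read at 234 nm for 60 s after enzyme addition. Inhibitor plus linoleic acid served as blank. At least six controls and three tubes per inhibitor solution. Enzyme kept on ice, with controls run at intervals. IC50 from linear interpolation around 50% activity.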

[2] = Partition coefficient, log P of the compound; assay type: physicochemical; conditions: octanol/water

C=CCc1ccc(OC(=O)c2cccc(Cl)c2)c(OC)c1 showed an IC50 [1] of 5.2 µM and a logP [2] of 2.79.
In the case of C=CCc1ccc(OC(=O)c2cccc(OC)c2)c(OC)c1, the IC50 [1] is reported as 23 µM and the logP [2] is reported as 1.86.
In the case of C=CCc1ccc(OC(=O)c2cccc(F)c2)c(OC)c1, the IC50 [1] is reported as 2.1 µM and the logP [2] is reported as 2.7.
In the case of C=CCc1ccc(OC(=O)c2ccc(F)cc2)c(OC)c1, the IC50 [1] is reported as 7.2 µM and the logP [2] is reported as 2.7.
Work on C=CCc1ccc(OC(=O)C2CCCCC2)c(OC)c1 yielded an IC50 [1] of 2.2 µM and a logP [2] of 3.52.
Work on C=CCc1ccc(OC(=O)c2ccc(OC)cc2)c(OC)c1 yielded an IC50 [1] of 19 µM and a logP [2] of 1.86.
With C=CCc1ccc(OC(=O)c2ccccc2C)c(OC)c1 the IC50 [1] was 77.2 µM and the logP [2] was 2.87.
In the case of C=CCc1ccc(OC(=O)c2cccnc2)c(OC)c1, the IC50 [1] is reported as 1.7 µM and the logP [2] is reported as 0.86.
Compound C=CCc1ccc(OC(=O)c2cccc(C)c2)c(OC)c1 has an IC50 [1] of 11.4 µM and a logP [2] of 2.87.
For C=CCc1ccc(OC(=O)c2ccc(Cl)cc2)c(OC)c1, the IC50 [1] was 134 µM and the logP [2] was 2.79.
In the case of C=CCc1ccc(OC(=O)c2ccccn2)c(OC)c1, the IC50 [1] is reported as 33.3 µM and the logP [2] is reported as 0.86.
In the case of C=CCc1ccc(OC(=O)C23CC4CC(CC(C4)C2)C3)c(OC)c1, the IC50 [1] is reported as 0.017 µM and the logP [2] is reported as 4.82.
Compound C=CCc1ccc(OC(=O)c2ccncc2)c(OC)c1 has an IC50 [1] of 2.3 µM and a logP [2] of 0.86.
Compound C=CCc1ccc(OC(=O)c2ccc(C)cc2)c(OC)c1 has an IC50 [1] of 14.6 µM and a logP [2] of 2.87.
C=CCc1ccc(OC(=O)c2ccccc2Cl)c(OC)c1 gave an IC50 [1] of 168 µM and a logP [2] of 2.79.
C=CCc1ccc(OC(=O)c2ccccc2F)c(OC)c1 showed an IC50 [1] of 6.7 µM and a logP [2] of 2.7.
Compound C=CCc1ccc(O)c(OC)c1 [EUGENOL] has an IC50 [1] of 34.6 µM.
For C=CCc1ccc(OC(=O)c2ccccc2)c(OC)c1 [EUGENYL BENZOAT], the IC50 [1] was 4.4 µM and the logP [2] was 2.25.
